# Published values from different studies.
# CDK17 with cyclin Y: Cyclin-dependent kinase 17, with cyclin Y (CDK17, Homo sapiens, UniProt Q00537)
# CDK17: Cyclin-dependent kinase 17 (CDK17, Homo sapiens, UniProt Q00537)
SMILES,target,assay,setting,endpoint,result
Cc1ccc(C(=O)NCc2ccsc2)cc1C#Cc1cn(C(C)C)c2ncnc(N)c12,CDK17 with cyclin Y,"enzyme activity, inhibitor",1 µM,activity vs control,104%
C[C@@H]1CCN(c2nccc(-c3cnn4ncccc34)n2)C1,CDK17,binding,1 µM,remaining binding,100%
Cc1nccc(COC(=O)N2C[C@@H]3[C@@H](CNC(=O)c4ccc5[nH]nnc5c4)[C@@H]3C2)n1,CDK17,"cell-free assay, competition with immobilised ligand",1 µM,remaining binding,90%
Nc1ncnc2occ(-c3ccc(NC(=O)Nc4cc(C(F)(F)F)ccc4F)cc3)c12,CDK17,"cell-free assay, inhibitor",20 µM,remaining signal,0.4%
Cn1c2c(Cl)c(Cl)ccc2c2cc[nH]c(=O)c21,CDK17,"thermal stability, DSF",10 µM,ΔTm,-0.4 °C
O=C(Nc1cnn(-c2csc(C(=O)NC3COC3)c2)c1)Nc1ccccc1Cl,CDK17 with cyclin Y,"enzyme activity, inhibitor",5 µM,remaining activity,106%
c1ccc(CNc2nc(N3CCOc4ccccc43)nc3c2CCCC3)cc1,CDK17,"target engagement in cells, inhibitor, chemoproteomics",20 mM,inhibition,-12.4%
C[C@@H](c1cccc(C#N)c1)n1cc(Cl)cc(C(N)=O)c1=N,CDK17,"cell-free assay, competition with immobilised ligand",1 µM,remaining binding,84%
COc1cccc2c(NCc3ccccc3)nc(-n3c(N)nc4ccccc43)nc12,CDK17,"target engagement in cells, inhibitor, chemoproteomics",20 mM,inhibition,-40.2%
O=C(Nc1cnc(Oc2ccc(F)cc2)nc1)N1CCc2ncccc2[C@@H]1c1ccc(F)cc1,CDK17,"cell-free assay, competition with immobilised ligand",1 µM,remaining binding,97%
Cn1c2c(Cl)c(Cl)ccc2c2cn[nH]c(=O)c21,CDK17,"thermal stability, DSF",10 µM,ΔTm,0.5 °C
CCCOc1ccc([C@H]2[C@H](C(=O)O)[C@@H](c3ccc4c(c3)OCO4)CN2CC(=O)Nc2c(CC)cccc2CC)cc1,CDK17,"cell-free assay, competition with immobilised ligand",1 µM,remaining binding,91%
Cn1c2c(Cl)c(Cl)ccc2c2cc(N)[nH]c(=O)c21,CDK17,"thermal stability, DSF",10 µM,ΔTm,0.6 °C
